Measurements taken from ChEMBL document CHEMBL3351464, “Identifying novel selective non-nucleoside DNA methyltransferase 1 inhibitors through docking-based virtual screening” (J Med Chem, 2014).
Activity calls are given as the source filed them. The calls are words filed in the database; no cut-off is given here.

Key:
HCT-116 [1] = assay: Induction of apoptosis in human HCT116 cells incubated for 24 hrs by 7-AAD and annexin V staining-based flow cytometry; type: functional, cell-based
[2] = molecular target: T1, DNA (cytosine-5)-methyltransferase 1 (Mus musculus, UniProt P13864); assay: Inhibition of N-terminal His6-tagged mouse DNMT1 (731 to 1602 residues) expressed in Escherichia coli BL21 (DE3) incubated for 15 mins before addition of [3H]-SAM and poly(dI-dC).poly(dI-dC) by liquid scintillation counting based radioactive methylation assay
T1 sequence (P13864 whole entry, the tested form may be a part): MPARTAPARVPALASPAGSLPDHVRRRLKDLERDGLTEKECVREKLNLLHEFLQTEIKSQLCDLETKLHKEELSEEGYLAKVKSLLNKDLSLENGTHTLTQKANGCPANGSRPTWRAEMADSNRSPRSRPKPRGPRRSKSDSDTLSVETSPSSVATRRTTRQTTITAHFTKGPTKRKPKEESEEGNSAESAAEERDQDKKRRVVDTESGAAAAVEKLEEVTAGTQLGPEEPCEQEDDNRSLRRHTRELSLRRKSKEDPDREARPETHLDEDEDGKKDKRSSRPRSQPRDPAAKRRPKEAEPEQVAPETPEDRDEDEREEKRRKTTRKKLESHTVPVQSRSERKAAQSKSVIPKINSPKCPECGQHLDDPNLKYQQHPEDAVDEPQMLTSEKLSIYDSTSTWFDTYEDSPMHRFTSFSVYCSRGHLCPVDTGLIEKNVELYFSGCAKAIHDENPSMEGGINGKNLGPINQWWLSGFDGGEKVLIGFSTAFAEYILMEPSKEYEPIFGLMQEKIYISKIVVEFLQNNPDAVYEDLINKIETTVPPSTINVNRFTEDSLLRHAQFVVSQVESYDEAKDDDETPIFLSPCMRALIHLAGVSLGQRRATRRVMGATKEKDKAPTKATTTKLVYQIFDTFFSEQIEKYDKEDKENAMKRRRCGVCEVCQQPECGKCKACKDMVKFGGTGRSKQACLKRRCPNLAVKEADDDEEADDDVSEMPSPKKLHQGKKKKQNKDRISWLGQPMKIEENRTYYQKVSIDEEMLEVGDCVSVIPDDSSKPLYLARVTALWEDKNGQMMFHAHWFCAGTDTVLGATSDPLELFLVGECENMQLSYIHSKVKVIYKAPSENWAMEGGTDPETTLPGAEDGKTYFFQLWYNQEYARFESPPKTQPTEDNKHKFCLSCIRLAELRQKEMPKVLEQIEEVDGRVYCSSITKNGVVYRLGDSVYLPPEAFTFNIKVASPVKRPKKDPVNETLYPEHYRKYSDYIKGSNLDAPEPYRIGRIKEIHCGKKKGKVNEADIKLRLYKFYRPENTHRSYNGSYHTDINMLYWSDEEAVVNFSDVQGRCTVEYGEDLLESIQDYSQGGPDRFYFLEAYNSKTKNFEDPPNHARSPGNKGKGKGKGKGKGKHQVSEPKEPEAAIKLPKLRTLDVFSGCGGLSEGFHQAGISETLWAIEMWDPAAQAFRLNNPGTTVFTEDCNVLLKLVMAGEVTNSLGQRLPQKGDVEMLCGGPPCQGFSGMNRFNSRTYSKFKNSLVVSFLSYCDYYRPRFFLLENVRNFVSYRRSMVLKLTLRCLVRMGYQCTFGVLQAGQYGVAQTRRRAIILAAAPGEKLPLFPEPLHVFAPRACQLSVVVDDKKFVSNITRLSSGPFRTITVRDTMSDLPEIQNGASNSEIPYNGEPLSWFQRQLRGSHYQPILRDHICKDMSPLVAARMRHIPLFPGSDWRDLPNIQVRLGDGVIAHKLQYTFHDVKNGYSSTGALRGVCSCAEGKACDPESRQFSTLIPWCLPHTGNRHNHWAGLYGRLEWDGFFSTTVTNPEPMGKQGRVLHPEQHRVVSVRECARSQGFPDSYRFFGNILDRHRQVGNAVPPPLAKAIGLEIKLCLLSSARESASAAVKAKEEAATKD
In short: (§1)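 Enzyme was preincubated with compound for 15 min at room temperature, then reacted for 60 min at 37°C. Products were filter-captured, washed and counted by scintillation. IC50 came from a nonlinear dose-response fit; single-point tests used 50 µM.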

[3] = Binding affinity to DNA (unknown origin) at 0.0625 to 0.5 mM by ethidium bromide dye based agarose gel electrophoresis method
[4] = molecular target: DNA (cytosine-5)-methyltransferase 1 (Mus musculus) (UniProt P13864); assay: Inhibition of N-terminal His6-tagged mouse DNMT1 (731 to 1602 residues) expressed in Escherichia coli BL21 (DE3) at 50 uM incubated for 15 mins before addition of [3H]-SAM and poly(dI-dC).poly(dI-dC) by liquid scintillation counting based radioactive methylation assay; in short: as §1
DNA (cytosine-5)-methyltransferase 1 (Mus musculus), sequence (P13864 whole entry, the tested form may be a part): as above

[5] = molecular target: DNA (cytosine-5)-methyltransferase 1 (Mus musculus) (UniProt P13864); assay: (§2) Binding affinity to N-terminal His6-tagged mouse DNMT1 (731 to 1602 residues) expressed in Escherichia coli BL21 (DE3) by SPR assay
In short: (§3)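 Measured by SPR at 25°C. Purified mouse DNMT1 was amine-coupled to a CM5 chip in 10 mM sodium acetate pH 5.0 and equilibrated overnight in HBS-EP (10 mM HEPES pH 7.4, 150 mM NaCl, 3 mM EDTA, 0.05% P20, 0.1% DMSO). Serially diluted compounds were injected with 120 s contact and 120 s dissociation, and KD was derived by the instrument evaluation software.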

[6] = molecular target: T1, DNA (cytosine-5)-methyltransferase 1; assay: as §2; in short: as §3
HCT-116 [7] = assay: Induction of apoptosis in human HCT116 cells assessed as viable cells at 0.75 uM incubated for 24 hrs by 7-AAD and annexin V staining-based flow cytometry (reference value: 92.2%); type: functional; details: HCT-116, 24 h, read-out: Activity
HCT-116 [8] = assay: Induction of apoptosis in human HCT116 cells assessed as early apoptotic cells level at 0.75 uM incubated for 24 hrs by 7-AAD and annexin V staining-based flow cytometry (reference value: 4%); type: functional
HCT-116 [9] = assay: Induction of apoptosis in human HCT116 cells assessed as late apoptotic cells level at 0.75 uM incubated for 24 hrs by 7-AAD and annexin V staining-based flow cytometry (reference value: 3.1%); type: functional
HCT-116 [10] = assay: Induction of apoptosis in human HCT116 cells assessed as necrotic cells level at 0.75 uM incubated for 24 hrs by 7-AAD and annexin V staining-based flow cytometry (reference value: 0.7%); type: functional
HCT-116 [11] = assay: Induction of apoptosis in human HCT116 cells assessed as viable cells at 1.5 uM incubated for 24 hrs by 7-AAD and annexin V staining-based flow cytometry (reference value: 92.2%); type: functional; details: HCT-116, 24 h, read-out: Activity
HCT-116 [12] = assay: Induction of apoptosis in human HCT116 cells assessed as early apoptotic cells level at 1.5 uM incubated for 24 hrs by 7-AAD and annexin V staining-based flow cytometry (reference value: 4%); type: functional
HCT-116 [13] = assay: Induction of apoptosis in human HCT116 cells assessed as late apoptotic cells level at 1.5 uM incubated for 24 hrs by 7-AAD and annexin V staining-based flow cytometry (reference value: 3.1%); type: functional
HCT-116 [14] = assay: Induction of apoptosis in human HCT116 cells assessed as necrotic cells level at 1.5 uM incubated for 24 hrs by 7-AAD and annexin V staining-based flow cytometry (reference value: 0.7%); type: functional
HCT-116 [15] = assay: Induction of apoptosis in human HCT116 cells assessed as viable cells at 3 uM incubated for 24 hrs by 7-AAD and annexin V staining-based flow cytometry (reference value: 92.2%); type: functional; details: HCT-116, 24 h, read-out: Activity
HCT-116 [16] = assay: Induction of apoptosis in human HCT116 cells assessed as early apoptotic cells level at 3 uM incubated for 24 hrs by 7-AAD and annexin V staining-based flow cytometry (reference value: 4%); type: functional
HCT-116 [17] = assay: Induction of apoptosis in human HCT116 cells assessed as late apoptotic cells level at 3 uM incubated for 24 hrs by 7-AAD and annexin V staining-based flow cytometry (reference value: 3.1%); type: functional
HCT-116 [18] = assay: Induction of apoptosis in human HCT116 cells assessed as necrotic cells level at 3 uM incubated for 24 hrs by 7-AAD and annexin V staining-based flow cytometry (reference value: 0.7%); type: functional

SMILES: CC(C)NCC(O)COC(Cn1c2ccccc2c2ccccc21)Cn1c2ccccc2c2ccccc21 (racemic)
- Activity (HCT-116 [1]): Dose-dependent effect
- IC50 [2]: 1700 nM
- Activity [3]: inactive
- inhibition [4]: 102%
- Activity [5]: Dose-dependent effect
- Kd [6]: 910 nM
- viability at 0.75 µM (HCT-116 [7]): 91.1%
- Activity (HCT-116 [8]): 4.6%
- Activity (HCT-116 [9]): 4%
- Activity (HCT-116 [10]): 0.3%
- viability at 1.5 µM (HCT-116 [11]): 76%
- Activity (HCT-116 [12]): 12.5%
- Activity (HCT-116 [13]): 10.8%
- Activity (HCT-116 [14]): 0.7%
- viability at 3 µM (HCT-116 [15]): 27.5%
- Activity (HCT-116 [16]): 42.7%
- Activity (HCT-116 [17]): 27.2%
- Activity (HCT-116 [18]): 2.6%
